Active and inactive are the calls of the source. No cut-off for these calls is given here.
Tests used:
[1] = molecular target: Fatty acid synthase (Homo sapiens) (UniProt P49327); test: Inhibition of FASN in human PC9 cells harboring FASN expression and EGFR delE746-A750 mutant assessed as disruption of AKT/FASN positive feedback loop by measuring ratio of phosphoAKT/AKT expression at 2 uM after 48 hrs in presence of exogenous lipid concentrate by Western immunoblot based densitometric assay relative to control; assay type: cell-based
Outline: (§1)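 PC-9 (2 µM) or H1703 (1 µM) cells were treated with compound, with or without lipid concentrate (1% v/v per figure legend), for 48 h. Cells were lysed in RIPA buffer and lysates run on SDS-PAGE western blots for FASN, AKT, phospho-AKT S473 and GAPDH. Bands were quantified by densitometry and normalised to untreated control.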

[2] = Selectivity index, ratio of IC50 for human SAE cells lacking FASN expression to IC50 for human NCI-H1650 cells expressing FASN
Outline: (§2)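 Index is the SAEC IC50 divided by the IC50 in the FASN-expressing NSCLC line. IC50s came from MTS viability after 72 h exposure at 37 °C, 5% CO2, DMSO 0.1% v/v. Absorbance was read at 490 nm after 2 h. The fit was % viability against log concentration, with 4 technical repeats and 3 independent experiments. NSCLC lines were grown in RPMI/10% FBS; SAEC in BEGM.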

[3] = molecular target: Fatty acid synthase (Homo sapiens) (UniProt P49327); test: Inhibition of FASN in human PC9 cells harboring FASN expression and EGFR delE746-A750 mutant assessed as disruption of AKT/FASN positive feedback loop by measuring reduction in AKT expression at 5 uM after 48 hrs by Western immunoblot based densitometric assay relative to control; assay type: cell-based
Outline: (§3)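 PC-9 or H1703 cells were seeded at 8 × 10^5 per 100 mm dish and treated for 48 h at 1 or 5 µM (or 5, 50 and 100 µM). RIPA lysates were BCA-quantified and run on 8% SDS-PAGE, then transferred to PVDF. Blots were probed for FASN, AKT, phospho-AKT S473 and GAPDH and detected by ECL. Bands were quantified by densitometry and normalised to vehicle control.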

[4] = Selectivity index, ratio of IC50 for human SAE cells lacking FASN expression to IC50 for human PC9 cells harboring FASN expression and EGFR delE746-A750 mutant; outline: as §2
[5] = molecular target: Fatty acid synthase (Homo sapiens) (UniProt P49327); test: Inhibition of FASN in human PC9 cells harboring FASN expression and EGFR delE746-A750 mutant assessed as disruption of AKT/FASN positive feedback loop by measuring decrease in ratio of phosphoAKT/AKT expression at 2 uM after 48 hrs by Western immunoblot based densitometric assay relative to control; assay type: cell-based; outline: as §1
[6] = molecular target: Fatty acid synthase (Homo sapiens) (UniProt P49327); test: Inhibition of FASN in human NCI-H1703 cells expressing FASN assessed as disruption of AKT/FASN positive feedback loop by measuring ratio of phosphoAKT/AKT expression at 1 uM after 48 hrs in presence of exogenous lipid concentrate by Western immunoblot based densitometric assay relative to control; assay type: cell-based; outline: as §1
[7] = molecular target: Fatty acid synthase (Homo sapiens) (UniProt P49327); test: Inhibition of FASN in human PC9 cells harboring FASN expression and EGFR delE746-A750 mutant assessed as disruption of AKT/FASN positive feedback loop by measuring decrease in FASN expression at 1 uM after 48 hrs by Western immunoblot based densitometric assay relative to control; assay type: cell-based; outline: as §3
[8] = molecular target: Fatty acid synthase (Homo sapiens) (UniProt P49327); test: Inhibition of FASN in human NCI-H1703 cells expressing FASN assessed as disruption of AKT/FASN positive feedback loop by measuring decrease in FASN expression after 48 hrs by Western immunoblot assay; assay type: cell-based; outline: as §3
[9] = molecular target: Fatty acid synthase (Homo sapiens) (UniProt P49327); test: Inhibition of FASN in human NCI-H1703 cells expressing FASN assessed as disruption of AKT/FASN positive feedback loop by measuring decrease in phosphorylated AKT expression at 5 uM after 48 hrs by Western immunoblot based densitometric assay relative to control; assay type: cell-based; outline: as §3
[10] = tested on: A549; test: Antiproliferative activity against human A549 cells expressing FASN assessed as reduction in cell viability after 72 hrs by MTS assay; assay type: functional, cell-based; settings: A549, 72 h
Outline: (§4)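 ATCC-sourced cells. H1299, H1650, H1703 and PC-9 were grown in RPMI 1640 with 10% FBS. A549 was grown in high-glucose DMEM with 10% FBS and 1 mM pyruvate. SAEC was grown in BEGM. Cells were seeded at 3 × 10^3 per well (H1650 3.5 × 10^3) and left to attach overnight. Serial dilutions from DMSO stocks were added, 0.1% DMSO final, for 72 h at 37 °C, 5% CO2. Medium was replaced, MTS added, and A490 read after 2 h. IC50 was taken from % viability versus log concentration, 3 experiments.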

[11] = molecular target: Fatty acid synthase (Homo sapiens) (UniProt P49327); test: Inhibition of full length human FASN transfected in HeLa cell lysates at 10 uM using acetyl Co-A/malonyl Co-A as substrate preincubated with enzyme for 2 hrs followed by substrate addition measured after 10 mins in presence of NADPH by microplate reader analysis; assay type: subcellular; settings: Lysate
Outline: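 Human FASN was made by in vitro translation from a FASN plasmid. Lysate was diluted 3:7 in 100 mM potassium phosphate, pH 6.5, 1 mM EDTA. It was preincubated with compound (10 µM final) for 2 h at 37 °C. Buffer containing acetyl-CoA (55 µM) and NADPH (330 µM) was added, then the reaction was started with malonyl-CoA (500 µM stock). A340 was read at 0 and 10 min; triplicates.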

[12] = molecular target: Fatty acid synthase (Homo sapiens) (UniProt P49327); test: Inhibition of FASN in human NCI-H1703 cells expressing FASN assessed as disruption of AKT/FASN positive feedback loop by measuring decrease in ratio of phosphoAKT/AKT expression at 1 uM after 48 hrs by Western immunoblot based densitometric assay relative to control; assay type: cell-based; outline: as §3
[13] = Selectivity index, ratio of IC50 for human SAE cells lacking FASN expression to IC50 for human A549 cells expressing FASN
Outline: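 The ratio IC50(SAEC)/IC50(NSCLC line) was calculated from 72 h MTS viability IC50 values.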

[14] = Selectivity index, ratio of IC50 for human SAE cells lacking FASN expression to IC50 for human NCI-H1703 cells expressing FASN; outline: as §2
[15] = tested on: PC-9; test: Antiproliferative activity against human PC9 cells harboring FASN expression and EGFR delE746-A750 mutant assessed as cell viability at 2 uM after 72 hrs in presence of exogenous lipid concentrate by MTS assay; assay type: functional, cell-based
Outline: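 Cells were treated as in the MTS viability assay. After 6 h, chemically defined lipid concentrate was added to 2% v/v final. Incubation continued for a further 72 h, then viability was read by MTS at 490 nm. Cells were treated at 2 µM (PC-9) or 1 µM (H1703). Mean ± SD, n = 3, compared with compound alone.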

[16] = Ratio of compound kinetic solubility to [1,1'-Biphenyl]-4,4'-diyl bis(3,4,5-trihydroxybenzoate)] kinetic solubility in universal buffer at pH 7.4 measured at 25 degC after 24 hrs by UV/Visible spectroscopic analysis; assay type: physicochemical; settings: pH 7.4, 24 h
[17] = Cytotoxicity against human SAE cells lacking FASN expression assessed as reduction in cell viability after 72 hrs by MTS assay; assay type: cell-based; outline: as §4
[18] = molecular target: Fatty acid synthase (Homo sapiens) (UniProt P49327); test: Inhibition of FASN in human NCI-H1703 cells expressing FASN assessed as disruption of AKT/FASN positive feedback loop by measuring decrease in phosphorylated AKT expression at 1 uM after 48 hrs by Western immunoblot based densitometric assay relative to control; assay type: cell-based; outline: as §3

Fatty acid synthase (Homo sapiens), sequence (P49327 whole entry, looked up): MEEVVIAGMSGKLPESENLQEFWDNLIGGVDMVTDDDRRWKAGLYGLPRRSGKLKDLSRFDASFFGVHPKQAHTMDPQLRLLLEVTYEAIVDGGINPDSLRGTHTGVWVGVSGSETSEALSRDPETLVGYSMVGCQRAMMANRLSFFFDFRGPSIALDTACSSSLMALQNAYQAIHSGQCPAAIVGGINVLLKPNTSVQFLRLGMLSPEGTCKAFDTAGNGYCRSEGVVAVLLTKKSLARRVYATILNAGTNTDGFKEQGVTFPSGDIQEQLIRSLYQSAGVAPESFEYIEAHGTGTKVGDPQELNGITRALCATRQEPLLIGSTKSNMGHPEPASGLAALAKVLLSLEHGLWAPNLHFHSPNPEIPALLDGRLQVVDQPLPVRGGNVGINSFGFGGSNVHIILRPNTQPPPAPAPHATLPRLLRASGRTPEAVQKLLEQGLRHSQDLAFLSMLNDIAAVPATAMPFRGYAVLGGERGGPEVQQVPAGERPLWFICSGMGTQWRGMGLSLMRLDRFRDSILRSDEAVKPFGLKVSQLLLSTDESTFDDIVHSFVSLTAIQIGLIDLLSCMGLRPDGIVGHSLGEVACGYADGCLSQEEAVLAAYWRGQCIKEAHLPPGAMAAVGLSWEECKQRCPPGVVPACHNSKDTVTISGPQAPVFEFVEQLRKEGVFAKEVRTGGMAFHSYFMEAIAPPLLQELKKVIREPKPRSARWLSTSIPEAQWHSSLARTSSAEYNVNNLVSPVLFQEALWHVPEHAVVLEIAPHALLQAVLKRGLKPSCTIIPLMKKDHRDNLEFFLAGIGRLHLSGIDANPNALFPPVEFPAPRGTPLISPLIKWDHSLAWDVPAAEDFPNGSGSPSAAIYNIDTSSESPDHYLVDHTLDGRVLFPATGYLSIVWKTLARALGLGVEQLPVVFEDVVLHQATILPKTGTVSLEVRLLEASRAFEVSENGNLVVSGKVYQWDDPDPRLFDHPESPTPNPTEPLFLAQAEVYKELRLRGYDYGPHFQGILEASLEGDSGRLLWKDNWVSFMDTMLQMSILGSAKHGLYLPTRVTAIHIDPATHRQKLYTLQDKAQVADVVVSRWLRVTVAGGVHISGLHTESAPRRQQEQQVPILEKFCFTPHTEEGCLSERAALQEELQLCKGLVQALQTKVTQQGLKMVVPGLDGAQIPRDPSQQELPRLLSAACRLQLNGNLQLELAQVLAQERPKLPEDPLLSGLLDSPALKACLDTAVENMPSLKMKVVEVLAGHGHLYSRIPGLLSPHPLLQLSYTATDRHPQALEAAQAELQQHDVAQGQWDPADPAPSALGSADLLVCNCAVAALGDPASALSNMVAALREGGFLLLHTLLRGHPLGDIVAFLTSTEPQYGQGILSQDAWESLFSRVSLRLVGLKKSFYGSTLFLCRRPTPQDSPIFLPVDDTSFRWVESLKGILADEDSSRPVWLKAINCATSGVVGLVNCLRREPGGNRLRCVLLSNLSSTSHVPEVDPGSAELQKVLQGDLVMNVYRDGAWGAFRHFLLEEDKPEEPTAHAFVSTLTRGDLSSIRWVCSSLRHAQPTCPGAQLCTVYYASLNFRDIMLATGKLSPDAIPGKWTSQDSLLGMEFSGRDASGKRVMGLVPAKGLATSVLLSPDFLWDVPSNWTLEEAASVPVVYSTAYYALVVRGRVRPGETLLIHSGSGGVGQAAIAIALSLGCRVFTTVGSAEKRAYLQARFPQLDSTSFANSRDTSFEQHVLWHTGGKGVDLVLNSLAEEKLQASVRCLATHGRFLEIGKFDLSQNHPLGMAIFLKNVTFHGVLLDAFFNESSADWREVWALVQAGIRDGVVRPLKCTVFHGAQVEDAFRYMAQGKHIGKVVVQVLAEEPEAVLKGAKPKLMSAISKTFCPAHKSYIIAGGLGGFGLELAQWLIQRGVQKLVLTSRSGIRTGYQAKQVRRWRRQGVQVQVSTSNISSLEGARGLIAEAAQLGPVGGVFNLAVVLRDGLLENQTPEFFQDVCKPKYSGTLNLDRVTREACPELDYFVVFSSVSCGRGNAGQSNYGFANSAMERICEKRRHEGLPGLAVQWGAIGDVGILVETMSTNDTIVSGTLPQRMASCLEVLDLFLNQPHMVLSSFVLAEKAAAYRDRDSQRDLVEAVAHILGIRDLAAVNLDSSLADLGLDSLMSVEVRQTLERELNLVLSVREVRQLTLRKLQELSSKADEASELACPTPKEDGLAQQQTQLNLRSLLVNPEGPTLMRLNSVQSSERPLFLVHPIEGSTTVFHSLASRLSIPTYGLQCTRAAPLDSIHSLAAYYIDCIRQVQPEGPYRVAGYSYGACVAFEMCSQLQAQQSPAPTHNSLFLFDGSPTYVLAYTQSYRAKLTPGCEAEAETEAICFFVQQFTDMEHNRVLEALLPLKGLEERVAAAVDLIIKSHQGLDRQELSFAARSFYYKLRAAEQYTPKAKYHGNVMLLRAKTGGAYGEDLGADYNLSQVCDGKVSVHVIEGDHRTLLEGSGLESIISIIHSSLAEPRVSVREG

O=C(Oc1ccc(/C=C/c2cccc(OC(=O)c3cc(O)c(O)c(O)c3)c2)cc1)c1cc(O)c(O)c(O)c1
Ratio [1]: 0.87 | Ratio IC50 [2]: 0.5 | Ratio [3]: 0.12 | Ratio IC50 [4]: 1.4 | Ratio [5]: 0.12 | Ratio [6]: 0.61 | Ratio [7]: 0.86 | inhibition [8]: Dose-dependent effect | Ratio [9]: 0.04 | IC50 [10]: 2.3 µM | inhibition [11]: Active | Ratio [12]: 0.16 | Ratio IC50 [13]: 3 | Ratio IC50 [14]: 5.3 | inhibition [15]: inactive | Ratio [16]: 15 | IC50 [17]: 6.8 µM | Ratio [18]: 0.57

O=C(Oc1ccc(/C=C/c2ccc(OC(=O)c3cc(O)c(O)c(O)c3)cc2)cc1)c1cc(O)c(O)c(O)c1
Ratio [1]: 0.57 | Ratio IC50 [2]: 2 | Ratio [3]: 0.18 | Ratio IC50 [4]: 2.2 | Ratio [5]: 0.13 | Ratio [6]: 0.62 | Ratio [7]: 0.92 | inhibition [8]: Dose-dependent effect | Ratio [9]: 0.001 | IC50 [10]: 2.1 µM | inhibition [11]: Active | Ratio [12]: 0.04 | Ratio IC50 [13]: 2.4 | Ratio IC50 [14]: 5.2 | inhibition [15]: inactive | Ratio [16]: 6 to 15 | IC50 [17]: 5 µM | Ratio [18]: 0.09

Reference: ChEMBL document CHEMBL4406830, “Galloyl esters of trans-stilbenes are inhibitors of FASN with anticancer activity on non-small cell lung cancer cells” (Eur J Med Chem, 2019)
